What was measured:
Conditions in all cases: stereoisomer not certain
UniProt Q7TRR8 = target: T1, UniProt Q7TRR8
T1 sequence (whole entry): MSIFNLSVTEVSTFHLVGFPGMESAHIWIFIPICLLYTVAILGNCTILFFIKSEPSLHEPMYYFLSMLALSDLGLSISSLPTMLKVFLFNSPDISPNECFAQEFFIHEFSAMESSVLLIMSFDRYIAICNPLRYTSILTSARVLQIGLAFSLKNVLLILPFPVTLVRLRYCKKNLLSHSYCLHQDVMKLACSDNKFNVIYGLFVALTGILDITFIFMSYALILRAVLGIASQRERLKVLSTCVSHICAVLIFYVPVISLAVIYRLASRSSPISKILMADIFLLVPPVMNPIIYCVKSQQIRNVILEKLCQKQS
How it was run: (§1)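 Whether a receptor–molecule pair is responsive (active) rests on the original authors' judgment that its measured signal was statistically different from baseline. Pairs without that judgment are non-responsive (inactive). Sources used varied assay methods, commonly transient luciferase assays in mammalian cell lines.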

UniProt Q7TRW1 = target: T2, UniProt Q7TRW1
T2 sequence (whole entry): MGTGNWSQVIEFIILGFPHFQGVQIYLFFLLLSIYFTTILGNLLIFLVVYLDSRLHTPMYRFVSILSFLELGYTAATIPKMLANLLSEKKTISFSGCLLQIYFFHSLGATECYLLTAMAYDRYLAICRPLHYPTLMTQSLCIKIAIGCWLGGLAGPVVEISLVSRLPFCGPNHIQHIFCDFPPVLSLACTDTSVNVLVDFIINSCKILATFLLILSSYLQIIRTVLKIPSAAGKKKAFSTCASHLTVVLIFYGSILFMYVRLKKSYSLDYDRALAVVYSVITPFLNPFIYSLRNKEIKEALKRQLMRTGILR
How it was run: as §1

UniProt Q7TRX0 = target: T3, UniProt Q7TRX0
T3 sequence (whole entry): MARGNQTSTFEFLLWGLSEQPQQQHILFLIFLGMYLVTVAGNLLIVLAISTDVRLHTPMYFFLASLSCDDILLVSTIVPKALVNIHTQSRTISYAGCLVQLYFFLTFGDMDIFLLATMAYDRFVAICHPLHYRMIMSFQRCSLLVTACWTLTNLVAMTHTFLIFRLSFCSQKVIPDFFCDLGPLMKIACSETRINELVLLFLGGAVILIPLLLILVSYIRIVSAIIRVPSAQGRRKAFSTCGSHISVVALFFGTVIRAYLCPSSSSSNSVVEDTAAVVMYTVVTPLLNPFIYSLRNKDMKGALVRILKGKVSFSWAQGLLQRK
How it was run: as §1

UniProt Q8VEU7 = target: T4, UniProt Q8VEU7
T4 sequence (whole entry): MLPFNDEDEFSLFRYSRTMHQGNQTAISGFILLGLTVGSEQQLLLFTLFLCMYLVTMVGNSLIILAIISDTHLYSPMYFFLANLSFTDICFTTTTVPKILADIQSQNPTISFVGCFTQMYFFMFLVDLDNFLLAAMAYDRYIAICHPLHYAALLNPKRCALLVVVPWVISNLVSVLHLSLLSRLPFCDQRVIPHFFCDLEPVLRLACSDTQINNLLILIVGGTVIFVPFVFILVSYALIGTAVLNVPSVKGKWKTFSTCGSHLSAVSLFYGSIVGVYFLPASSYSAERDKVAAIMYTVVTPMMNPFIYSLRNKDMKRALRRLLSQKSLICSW
How it was run: as §1

UniProt Q8VF05 = target: T5, UniProt Q8VF05
T5 sequence (whole entry): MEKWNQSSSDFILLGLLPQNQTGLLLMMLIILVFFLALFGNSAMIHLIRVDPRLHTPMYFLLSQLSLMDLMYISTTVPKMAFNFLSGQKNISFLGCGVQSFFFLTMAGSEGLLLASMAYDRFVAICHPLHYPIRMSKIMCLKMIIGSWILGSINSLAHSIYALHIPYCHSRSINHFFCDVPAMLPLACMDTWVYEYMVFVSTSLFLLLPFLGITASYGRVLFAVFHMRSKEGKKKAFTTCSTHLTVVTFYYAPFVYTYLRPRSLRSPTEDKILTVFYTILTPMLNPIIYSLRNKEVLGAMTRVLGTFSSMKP
How it was run: as §1

UniProt Q7TRR7 = target: UniProt Q7TRR7
How it was run: as §1

UniProt Q7TRX1 = target: UniProt Q7TRX1
How it was run: as §1
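Further: active if original authors judged signal statistically different from baseline.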

UniProt Q7TRR7, sequence (Q7TRR7 as listed by the source): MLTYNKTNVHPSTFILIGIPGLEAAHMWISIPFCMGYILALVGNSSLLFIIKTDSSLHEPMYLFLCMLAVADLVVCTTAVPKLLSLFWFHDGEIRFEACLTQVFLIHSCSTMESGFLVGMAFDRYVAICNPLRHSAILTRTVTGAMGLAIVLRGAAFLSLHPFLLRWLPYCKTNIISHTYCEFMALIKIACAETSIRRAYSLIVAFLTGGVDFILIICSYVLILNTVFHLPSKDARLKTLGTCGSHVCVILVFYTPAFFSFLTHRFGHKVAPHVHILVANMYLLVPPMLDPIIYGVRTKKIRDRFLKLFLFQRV
UniProt Q7TRX1, sequence (Q7TRX1 as listed by the source): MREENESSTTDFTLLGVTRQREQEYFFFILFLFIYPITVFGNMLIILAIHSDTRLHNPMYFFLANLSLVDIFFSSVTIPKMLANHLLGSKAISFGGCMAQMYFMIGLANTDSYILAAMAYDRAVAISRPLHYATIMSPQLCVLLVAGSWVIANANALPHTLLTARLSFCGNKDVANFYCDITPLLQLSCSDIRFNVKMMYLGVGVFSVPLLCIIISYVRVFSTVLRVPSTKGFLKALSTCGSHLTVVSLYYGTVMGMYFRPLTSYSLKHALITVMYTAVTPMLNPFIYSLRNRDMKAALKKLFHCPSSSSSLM

| Compound | odorant receptor agonist call (UniProt Q7TRR8) | odorant receptor agonist call (UniProt Q7TRW1) | odorant receptor agonist call (UniProt Q7TRX0) | odorant receptor agonist call (UniProt Q8VEU7) | odorant receptor agonist call (UniProt Q8VF05) | odorant receptor agonist call (UniProt Q7TRR7) | odorant receptor agonist call (UniProt Q7TRX1) |
| --- | --- | --- | --- | --- | --- | --- | --- |
| CCCCCCCO | inactive | inactive | inactive | inactive | active |  |  |
| O=C(O)CCCBr | inactive |  |  |  |  |  |  |
| CCCCCCCC(=O)[O-].[H+] | inactive | inactive |  | inactive | inactive |  |  |
| CCCCCCCC(C)=O |  | inactive | inactive | inactive | inactive |  |  |
| CCCCCCO | inactive | inactive | inactive | inactive | inactive |  |  |
| CCCCCC1=C(C)CCC1=O |  | inactive | inactive | inactive | active |  |  |
| O=C([O-])CCCCC(=O)[O-].[H+].[H+] | inactive |  |  |  |  |  |  |
| O=C1Cc2ccccc2O1 |  | inactive | inactive | inactive | inactive |  |  |
| CC(=O)OCc1ccccc1 |  | inactive | inactive | inactive | active |  |  |
| O=C(O)CCCCCC(=O)O | inactive |  |  |  |  |  |  |
| CCCCCCCCO | inactive | inactive | inactive | inactive | inactive |  |  |
| CCCCCC=O |  | inactive | inactive | inactive | active |  |  |
| C=CCOC(=O)CCCCCC |  | inactive | inactive | inactive | inactive |  |  |
| O=C(O)CCCCBr | inactive |  |  |  |  |  |  |
| O=C([O-])CCCCCCCC(=O)[O-].[H+].[H+] | inactive |  | inactive |  |  |  |  |
| CCCCCCC(=O)[O-].[H+] | inactive | inactive |  | inactive | inactive |  |  |
| CCCCCCCCC(=O)O | active | inactive | inactive | inactive | inactive | inactive |  |
| O=C(O)CCCCCBr | inactive |  | inactive |  |  |  |  |
| CC(C)=CCCC(C)CCO (stereo not given) |  | inactive | inactive | inactive | inactive |  | active |
| CCCCOC=O |  | inactive | inactive | inactive | inactive |  |  |
| CCCCCCOC(C)=O |  | inactive | inactive | inactive | inactive |  |  |
| CC(=O)OCC=C(C)C |  | inactive | inactive | inactive | active |  |  |
| O=C(c1ccccc1)c1ccccc1 |  | inactive | inactive | inactive | inactive |  |  |
| CC(=O)Oc1ccccc1 |  | inactive | inactive | inactive | inactive |  |  |
| CCCCCCCCCO | inactive | inactive | inactive | inactive | inactive |  |  |
| O=C([O-])CCCCCCC(=O)[O-].[H+].[H+] | inactive |  | inactive |  |  |  |  |
| CC(C)=CCCC(C)=CCO |  | inactive | inactive | inactive | inactive |  |  |
| CC12CCC(CC1=O)C2(C)C (stereo not given) |  | inactive | inactive | active | inactive |  |  |
| CCCCCO | inactive | inactive |  | inactive | inactive |  |  |

Source: the M2OR odorant receptor database
